# Source: PubChem
# Most compounds without a hit are left out; they make up all but 4.7% or so of the library.
# GAA850 FXN act: activators of GAA850 frataxin (FXN) promoter; HEK293 lucGAA850 FXN promoter luciferase reporter, 24 h; percent of 10 µM SAHA response; activation, % at 6 µM; hit rate 0.56% among 360,000; AID 540364;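 active = activation above the average of all compounds screened plus 3 SD, cutoff fixed separately per campaign, cut at about 7.5% in these data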;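 also: 0% = DMSO wells and 100% = 10 µM SAHA wells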
# MC4R ag barr: agonists of human melanocortin 4 receptor (MC4R) beta-arrestin | U2OS MC4R beta-arrestin complementation, luminescence; percent of melanotan II response, DMSO zero | activation, % at 8.9 µM | hit rate 0.98% among 360,000 | AID 540308;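 active = activation above a per-plate cutoff, the mean activation of sample wells on that plate plus 3 SD, cut at about 8% in these data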
# AHR activator: human AHR activation; P35869; activation, % at 5 µM; hit rate 2.5% among 320,000; AHR-responsive luciferase reporter cells, luminescence; in the data active = activation above about 47%;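 also: 0% = vehicle wells and 100% = reference agonist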
# MC4R antag cAMP: blocks human MC4R cAMP signaling; inhibition, % at 6.5 µM; MC4R-expressing cells, MTII-stimulated cAMP, LANCE TR-FRET; hit rate 0.48% among 360,000; AID 540295; P32245;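 active = inhibition above its plate's cutoff, the mean of tested wells on that plate plus 3 SD, cut at about 29% in these data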;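 also: 0% = Melanotan II alone and 100% = Melanotan II plus saturating MCL0020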
#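 Test system: U2OS cells stably expressing human melanocortin 4 receptor (MC4R); also added: Melanotan II challenge; compound: 6.5 µM single dose; timing: 30-min compound preincubation, 1-h Melanotan II challenge, 1-h detection, room temperature; signal: Eu-cAMP/anti-cAMP TR-FRET, emission 671 nm; repeats: one well per compound, no replicates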
# m5-HT2A agonist: mouse HTR2A agonism via beta-arrestin recruitment. P35363. CHO-K1 mHTR2A beta-arrestin complementation, luminescence; percent of 30 µM serotonin response. activation, % at 7.6 µM. hit rate 0.66% among 360,000. AID 624169;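 active = activation above a run cutoff, the mean activation of all tested compounds plus 3 SD, cut at about 14% in these data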;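 also: 0% = plate median of compound wells and 100% = 30 µM serotonin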
# AHR act confirm: confirmation of human aryl hydrocarbon receptor activators; hit rate 87% among 2,300; human cells, AHR-responsive luciferase reporter, luminescence; AID 2845; activation, % at 9 µM; shares compounds with AHR activator; in the data active = activation above about 49%;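 also: HepG2 hepatoma cells carrying a DRE-driven firefly luciferase reporter; 0% = vehicle wells and 100% = reference agonist wells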
# PXR act counter: counter-screen for AHR activators: human PXR activators. shares compounds with AHR activator. cell-based PXR reporter, luciferase luminescence. activation, % at 11.6 µM. hit rate 88% among 2,300. AID 434939; in the data active = activation above about 11%;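 also: human hepatoma DPX-2 cells expressing full-length human PXR; 0% = DMSO and 100% = reference agonist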
# Target sequence (O75469 whole entry, looked up): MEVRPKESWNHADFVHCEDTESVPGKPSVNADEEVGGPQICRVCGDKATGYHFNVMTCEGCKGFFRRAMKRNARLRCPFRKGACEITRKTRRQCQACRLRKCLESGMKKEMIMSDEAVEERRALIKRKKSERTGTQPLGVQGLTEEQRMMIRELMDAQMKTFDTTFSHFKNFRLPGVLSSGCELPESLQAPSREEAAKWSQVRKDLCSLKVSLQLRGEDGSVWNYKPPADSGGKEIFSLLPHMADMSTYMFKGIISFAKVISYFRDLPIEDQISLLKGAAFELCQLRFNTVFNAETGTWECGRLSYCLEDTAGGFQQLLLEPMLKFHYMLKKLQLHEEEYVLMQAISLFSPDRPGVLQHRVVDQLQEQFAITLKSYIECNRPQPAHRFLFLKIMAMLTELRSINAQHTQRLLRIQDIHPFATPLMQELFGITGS
# Active calls of the source: *; / = no result given.
SMILES,GAA850 FXN act,MC4R ag barr,AHR activator,MC4R antag cAMP,m5-HT2A agonist,AHR act confirm,PXR act counter
C/C=C/COC(=O)c1[nH]c2c(c1C)C(=O)CC(c1ccco1)C2 (stereo not given),-3.0,4.7,115.9*,-31.9,-2.6,40.7,196.5*
COc1ccc(CC(=O)Oc2ccc(Cl)cc2Br)cc1S(=O)(=O)N1CCOCC1,-0.6,-3.8,5.0,2.5,-0.8,/,/
CCNC(=O)C1CCCN(C(=O)c2ccc(C#N)cc2)CC1 (stereo not given),-0.2,-0.9,/,7.0,4.1,/,/
C/C(=N\NC(=O)Cc1ccccc1)c1ccc(Br)s1,2.8,0.2,20.1,0.4,-1.4,/,/
Cc1cccc(-c2nsc(SCC(=O)Nc3ccc4c(c3)OCO4)n2)c1,2.6,2.7,105.2*,4.4,-1.1,21.4,15.8*
COc1ccc(C2=NOC(C)(c3nnc(Cc4ccccc4)o3)C2)cc1 (stereo not given),-0.6,-0.2,0.0,1.6,4.1,/,/
Cc1csc2ncc(C(=O)Nc3ccon3)c(=O)n12,-1.5,1.8,120.2*,-0.4,-2.2,115.2*,12.5*
Cc1ccc(N=N/C(=C\O)C(=O)c2ccncc2)cc1,0.7,-1.6,9.4,-1.6,-1.1,/,/
COC1OCC(O)C(NC(=O)N(C)N=O)C1O (stereo not given),0.7,-2.1,/,1.5,1.2,/,/
CC1OC2CC(=O)OC2C2=C1C(=O)c1c(O)cccc1C2=O (stereo not given),-16.6,-3.2,/,-12.1,-15.9,/,/
CC1(C(=O)NS(=O)(=O)c2ccc(F)cc2F)CCN1C(=O)c1cccc(F)c1 (stereo not given),-1.2,0.5,/,12.2,2.1,/,/
CCc1cc2ccccc2nc1SCC(=O)NC1CCCC1,0.9,2.2,2.5,-0.1,-6.5,/,/
NS(=O)(=O)c1ccc(NC(=O)CCC(=O)c2ccc(Cl)s2)cc1,0.7,1.1,-1.3,4.1,3.6,/,/
COc1cc2c(cc1NC(=S)Nc1ccccc1C)oc1ccccc12,2.9,2.4,18.6,5.3,-5.1,/,/
O=C(Nc1cccnc1)Nc1cc(Cl)cc(Cl)c1,1.1,1.8,113.0*,-1.4,-6.5,61.8*,/
CCOC(=O)Cc1csc(NC(=O)CSc2nc3cccnc3n2CC)n1,0.8,-2.6,5.8,9.2,0.8,/,/
Cc1cc(C)c2sc(NNC(=O)C3COc4ccccc4O3)nc2c1 (stereo not given),-2.8,-2.4,103.0*,1.4,-8.4,69.4*,24.8*
CC(=O)NC(c1ccc(F)c(F)c1)c1nc(-c2ccccc2)cs1 (stereo not given),-0.1,-2.6,/,4.4,-4.5,/,/
N#CCCn1cc(C(=O)CN2C(=O)C(=O)N(C3CCCC3)C2=O)c2ccccc21,-1.7,-3.5,/,-1.1,-0.2,/,/
COc1ccccc1C(=O)Nc1ccc2c(C)cc(=O)oc2c1,2.6,-2.0,97.8*,1.3,8.3,98.3*,40.6*
CC(C)(C)c1nn(-c2ccccc2)c2[nH]c(=O)c(CNc3ccc4c(c3)OCCO4)cc12,-11.8,1.0,3.5,14.9,-14.8,/,/
CCOC(=O)N/N=C/c1cn(CCCOc2ccccc2)c2ccccc12,2.7,-0.4,104.7*,5.0,-6.4,84.6*,33.9*
Cc1cc(C)c2sc(NC(=O)C3CC3)nc2c1,2.1,1.0,106.0*,-5.3,-4.8,117.5*,58.7*
O=C(Nc1cccc(Cl)c1)Nc1ccnc(-c2cccnc2)n1,-2.2,1.4,148.3*,-26.1,-3.6,129.2*,11.9*
Cc1ccc(C)c2sc(NC(=O)C3CC3)nc12,3.3,-0.2,91.8*,4.4,-0.2,121.2*,/
SMILES,GAA850 FXN act,MC4R ag barr,AHR activator,MC4R antag cAMP,m5-HT2A agonist,AHR act confirm,PXR act counter
O[C@H]1CN(CC2CCCCC2)[C@@H](c2ccc(Cl)cc2)C[C@@H]1n1cc(-c2ccc(F)cc2)nn1,1.2,0.2,/,5.8,-3.4,/,/
CN(C)c1ccc(CC(=O)N2CCCC(c3cc(C(=O)Nc4ccc5c(c4)OCO5)no3)C2)cc1 (stereo not given),-1.5,-1.6,/,3.7,-5.0,/,/
COc1cc(C[C@@H](CO)[C@H](CO)Cc2ccc(O)c(OC)c2)ccc1O,/,/,-0.1,/,/,/,/
COc1cc(C#Cc2c(-c3cncn3C)n(C)c3ccc(-c4ccc5[nH]ccc5c4)cc23)cc(OC)c1,0.9,-0.5,104.7*,-1.0,-8.7,79.6*,28.2*
Nn1c(SCCOc2ccc(Cl)cc2)nnc1-c1cccnc1,0.1,-2.1,91.0*,2.6,1.5,124.6*,21.9*
CCOC(=O)Cc1cc(-c2ccc(OC)cc2)nc2ccc3ccccc3c12,5.0,1.2,128.6*,3.4,-1.9,107.6*,16.3*
N/C(=N\OC(=O)c1cccc2ccccc12)c1cccnc1,6.3,0.2,84.6*,-1.1,-1.8,55.3*,14.9*
Clc1nc(-c2ccccn2)nc2scc(-c3ccccc3)c12,5.2,-3.8,79.8*,-0.8,-1.2,59.0*,25.0*
CC(C)NC(=O)C1(S(=O)(=O)c2ccccc2)CC=CC1,-0.5,-1.2,1.9,3.3,-0.4,/,/
CC(=O)Nc1ccc(S(=O)(=O)N(C)c2ccc(OCCOc3ccccc3F)cc2)cc1,-2.0,-0.4,-2.1,12.1,-3.1,/,/
Fc1ccc(/C=N/NC(=S)Nc2ccc(Cl)cc2Cl)cc1,-3.9,-1.0,84.0*,-8.7,0.3,107.2*,7.2
O=C(CCCl)Nc1cc(SCCO)cc([N+](=O)[O-])c1,0.1,-2.5,2.6,6.9,-0.1,/,/
COc1ccc(OC)c(NC(=O)COC(=O)CCc2ccc(S(=O)(=O)N3CCOCC3)cc2)c1,-0.7,-2.1,0.1,2.6,-5.1,/,/
O=C(Nc1nc2ccc(F)cc2s1)c1cccs1,4.9,0.0,98.9*,6.8,-3.1,136.0*,8.9
CC1=NN(C(N)=S)C(=O)C1N=Nc1cccc(Cl)c1C (stereo not given),2.6,-2.2,138.4*,6.0,1.3,138.7*,16.4*
OCCNCc1cc(Br)ccc1OCc1ccccc1Cl,-0.9,1.7,119.5*,0.1,-5.9,85.5*,39.6*
COc1ccccc1/C=C/C(=O)N1CCCC1,-0.3,-1.9,84.0*,8.5,-1.4,102.3*,16.7*
C/C(=N\NC(=O)c1cccc([N+](=O)[O-])c1)c1cccs1,5.2,-0.3,80.9*,1.2,-3.6,78.9*,30.7*
CCCN1C(=O)c2cc(C(=O)Nc3ccccc3OC)ccc2C1Nc1ccccc1OC (stereo not given),-2.9,0.5,94.3*,0.8,1.5,65.4*,72.2*
CCOc1ccccc1NC(=O)Nc1ccc2c(c1)OCO2,2.8,-2.4,102.7*,-4.8,0.4,114.8*,97.1*
Cc1cc(Nc2ccc(Br)cc2)n2nc(C)nc2n1,-0.5,-0.7,106.6*,7.7,5.2,88.4*,/
CCOC(=O)C1=C(C)N=c2s/c(=C/c3ccc(OCC(=O)O)cc3)c(=O)n2C1c1ccc(SC)cc1 (stereo not given),1.7,-2.1,/,22.1,-1.7,/,/
c1ccc(-c2csc(=Nc3cccnc3)n2CC2CCCO2)cc1 (stereo not given),0.4,-0.5,80.4*,13.2,-9.4,55.4*,96.9*
N/C(=N\OC(=O)c1ccc(Cl)cc1Cl)c1cccnc1,7.5,-1.2,26.7,-2.2,7.3,/,/
